Results from ChEMBL document CHEMBL4610016, “Synthesis, biological evaluation and anti-proliferative mechanism of fluorine-containing proguanil derivatives” (Bioorg Med Chem, 2020).
The source made the active and inactive calls. The rule behind the calls is not given here.

Experiments:
UMUC3 [1] = assay: Antiproliferative activity against human UM-UC-3 cells assessed as reduction in cell viability incubated for 72 hrs by MTT assay; format: functional, cell-based; conditions: UMUC3, 72 h
How it was run: (§1)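 Cells were seeded at 6.0×10³ per well and left 12 h, then treated in triplicate for 72 h. Ranges were 0–8 μM for UMUC3, T24, A2780 and HCT116, and 0–4 μM for A549. MTT (2 mg/mL) replaced the medium for 6 h at 37 °C, followed by DMSO solubilization and OD 490 nm. IC50 was taken as the mean of triplicate measurements. Cells were kept at 37 °C, 5% CO₂.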

A549 [2] = assay: Antiproliferative activity against human A549 cells assessed as reduction in cell viability incubated for 72 hrs by MTT assay; format: functional, cell-based; conditions: A549, 72 h; how it was run: as §1
HCT-116 [3] = assay: Antiproliferative activity against human HCT116 cells assessed as reduction in cell viability incubated for 72 hrs by MTT assay; format: functional, cell-based; conditions: HCT-116, 72 h
A2780 [4] = assay: Antiproliferative activity against human A2780 cells assessed as reduction in cell viability incubated for 72 hrs by MTT assay; format: functional, cell-based; conditions: A2780, 72 h; how it was run: as §1
T-24 [5] = assay: Antiproliferative activity against human T24 cells assessed as reduction in cell viability incubated for 72 hrs by MTT assay; format: functional, cell-based; conditions: T-24, 72 h
A549 [6] = assay: Inhibition of colony formation in human A549 cells at 2 uM incubated for 6 to 8 days by crystal violet staining based assay relative to control; format: functional
How it was run: (§2)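 Colony formation: 8.0×10³ cells per well were seeded, and treatment began after 24 h, in triplicate, for 6–8 days. Ranges were 0–8 μM for UMUC3, T24 and HCT116, 0–4 μM for A2780, and 0–2 μM for A549. Cells were fixed in 10% formaldehyde and stained with 0.1% crystal violet. Colonies were counted, and absorbance was read at 490 nm. Data are the mean of 3 independent experiments.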

T-24 [7] = assay: Inhibition of cell migration in human T24 cells at 3 uM incubated for 24 and 48 hrs by cellular scratch assay based microscopic analysis; format: functional
How it was run: (§3)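 Scratch wound assay. Cells were grown to confluence and scratched with a 10 μL tip, then washed twice with PBS. Compound was added in serum-free medium: 3 μM for UMUC3 and T24, 2 μM for A549. Gaps were photographed at 0, 24 and 48 h, and wound closure distance was measured. Three independent repeats were run.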

UMUC3 [8] = assay: Inhibition of cell migration in human UM-UC-3 cells at 3 uM incubated for 24 and 48 hrs by cellular scratch assay based microscopic analysis; format: functional; how it was run: as §3
UMUC3 [9] = assay: Inhibition of colony formation in human UM-UC-3 cells at 2 uM incubated for 6 to 8 days by crystal violet staining based assay; format: functional, cell-based; how it was run: as §2
HCT-116 [10] = assay: Inhibition of colony formation in human HCT116 cells at 2 uM incubated for 6 to 8 days by crystal violet staining based assay; format: functional, cell-based; how it was run: as §2
HUVEC = assay: Cytotoxicity against human HUVEC cells assessed as reduction in cell viability incubated for 72 hrs by MTT assay; format: cell-based
How it was run: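 HUVEC were treated at 0–8 μM for 72 h, and viability was read from concentration-response curves. Values are the average of 3 independent experiments.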

T-24 [11] = assay: Inhibition of colony formation in human T24 cells at 2 uM incubated for 6 to 8 days by crystal violet staining based assay; format: functional, cell-based; how it was run: as §2
A549 [12] = assay: Inhibition of cell migration in human A549 cells at 2 uM incubated for 24 and 48 hrs by cellular scratch assay based microscopic analysis; format: functional; how it was run: as §3
A2780 [13] = assay: Inhibition of colony formation in human A2780 cells at 2 uM incubated for 6 to 8 days by crystal violet staining based assay; format: functional, cell-based; how it was run: as §2
[14] = target: T1, AMP-activated protein kinase, AMPK (Homo sapiens) (UniProt P54646+O43741+P54619+Q9UGJ0+Q9Y478+Q13131+Q9UGI9); assay: Activation of AMPK in human UM-UC-3 cells assessed as decrease in 4EBP1 phosphorylation at 2 uM measured upto 12 hrs by Western blot analysis; format: cell-based
How it was run: (§4)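 Western blot of bladder cancer cells treated at 2 μM over a 0–12 h time course; separately, a 0–2 μM series was run for 12 h. Lysates were resolved by 8% or 10% SDS-PAGE, transferred to PVDF, and blocked in 5% milk/TBST for 1 h. Primary antibodies were applied overnight at 4 °C and secondaries for 1 h. Phospho- and total AMPK, mTOR, p70S6K and 4EBP1 were probed. Band density was normalized to β-actin, and the mean of 3 independent experiments is reported.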

[15] = target: T1, AMP-activated protein kinase, AMPK (Homo sapiens); assay: Activation of AMPK in human T24 cells assessed as increase in AMPK phosphorylation at 2 uM measured upto 12 hrs by Western blot analysis; format: cell-based; conditions: T-24; how it was run: as §4
[16] = target: T1, AMP-activated protein kinase, AMPK (Homo sapiens); assay: Activation of AMPK in human T24 cells assessed as decrease in mTOR phosphorylation at 2 uM measured upto 12 hrs by Western blot analysis; format: cell-based; conditions: T-24; how it was run: as §4
[17] = target: T1, AMP-activated protein kinase, AMPK (Homo sapiens); assay: Activation of AMPK in human UM-UC-3 cells assessed as decrease in p70S6K phosphorylation at 2 uM measured upto 12 hrs by Western blot analysis; format: cell-based; how it was run: as §4
[18] = target: T1, AMP-activated protein kinase, AMPK (Homo sapiens); assay: Activation of AMPK in human UM-UC-3 cells assessed as increase in AMPK phosphorylation at 2 uM measured upto 12 hrs by Western blot analysis; format: cell-based; how it was run: as §4
[19] = target: T1, AMP-activated protein kinase, AMPK (Homo sapiens); assay: Activation of AMPK in human T24 cells assessed as decrease in 4EBP1 phosphorylation at 2 uM measured upto 12 hrs by Western blot analysis; format: cell-based; conditions: T-24; how it was run: as §4
[20] = target: T1, AMP-activated protein kinase, AMPK (Homo sapiens); assay: Activation of AMPK in human UM-UC-3 cells assessed as decrease in mTOR phosphorylation at 2 uM measured upto 12 hrs by Western blot analysis; format: cell-based; how it was run: as §4
[21] = target: T1, AMP-activated protein kinase, AMPK (Homo sapiens); assay: Activation of AMPK in human T24 cells assessed as decrease in p70S6K phosphorylation at 2 uM measured upto 12 hrs by Western blot analysis; format: cell-based; conditions: T-24; how it was run: as §4

Structure (SMILES) | IC50 (A549 [2]) [µM] | IC50 (HCT-116 [3]) [µM] | IC50 (A2780 [4]) [µM] | IC50 (UMUC3 [1]) [µM] | IC50 (T-24 [5]) [µM] | also measured
CCN(CC)C(=N)NC(=N)Nc1ccc(F)c(F)c1 | 7.8 | 39.4 | 20.4 | 22.1 | 44.8 | –
N=C(NC(=N)NC1CCCC1)Nc1ccc(F)cc1F | 4 | 29.5 | 14.7 | 18.4 | 37.8 | –
CC(C)NC(=N)NC(=N)Nc1ccc(C(F)(F)F)cc1 | 3.6 | 4.8 | 3.2 | 5.2 | 4.8 | –
CC(C)NC(=N)NC(=N)Nc1ccc(Cl)cc1 [PROGUANIL] | 3.8 | 8.4 | 13 | 16.3 | 18.4 | inhibition (T-24 [7]): inactive; Activity [14]: Active; inhibition (UMUC3 [8]): inactive; inhibition (UMUC3 [9]): Active; inhibition (HCT-116 [10]): Active; Activity [15]: inactive; inhibition (T-24 [11]): Active; Activity [16]: Active; Activity [17]: Active; Activity [18]: inactive; inhibition (A549 [12]): inactive; Activity [19]: Active; Activity [20]: Active; inhibition (A2780 [13]): Active; Activity [21]: Active
CC(C)NC(=N)NC(=N)Nc1ccc(F)cc1 | 7.5 | > 50 | 28 | > 50 | > 50 | –
CCN(CC)C(=N)NC(=N)Nc1ccc(C(F)(F)F)cc1 | 3.7 | 4.3 | 3.8 | 4.9 | 6.2 | –
CCN(C)C(=N)NC(=N)Nc1ccc(C(F)(F)F)cc1 | 4.1 | 4 | 5.1 | 6.9 | 5.7 | –
CC(C)NC(=N)NC(=N)Nc1ccc(F)c(F)c1 | 5.2 | > 50 | 26 | 25 | 45 | –

More lines, in order of falling IC50 (A549 [2]), values ahead:

IC50 (A549 [2]) [µM] | IC50 (HCT-116 [3]) [µM] | IC50 (A2780 [4]) [µM] | Structure (SMILES) | IC50 (UMUC3 [1]) [µM] | IC50 (T-24 [5]) [µM] | also measured
3.6 | 21.1 | 19.8 | CC(C)CNC(=N)NC(=N)Nc1ccc(F)cc1F | 17.3 | 40.8 | –
3.5 | 16.8 | 9.3 | N=C(NC(=N)NC1CCCC1)Nc1ccc(F)c(F)c1 | 7.2 | 24.9 | –
2.4 | 29.7 | 6.7 | CC(C)CNC(=N)NC(=N)Nc1ccc(F)c(F)c1 | 7.1 | 42.9 | –
1.8 | 3.8 | 2.5 | N=C(NC(=N)NC1CCCC1)Nc1ccc(C(F)(F)F)cc1 | 3.3 | 3.7 | inhibition at 2 µM (A549 [6]): 100%; inhibition (T-24 [7]): Active; inhibition (UMUC3 [8]): Active; inhibition (UMUC3 [9]): Active; inhibition (HCT-116 [10]): Active; IC50 (HUVEC): 7.3 µM; inhibition (T-24 [11]): Active; inhibition (A549 [12]): Active; inhibition (A2780 [13]): Active
1.5 | 1.8 | 1.5 | CCCCCCCNC(=N)NC(=N)Nc1ccc(F)c(F)c1 | 2.1 | 4.3 | inhibition at 2 µM (A549 [6]): 100%; inhibition (T-24 [7]): Active; inhibition (UMUC3 [8]): Active; inhibition (UMUC3 [9]): Active; inhibition (HCT-116 [10]): Active; IC50 (HUVEC): 6.4 µM; inhibition (T-24 [11]): Active; inhibition (A549 [12]): Active; inhibition (A2780 [13]): Active
1.3 | 3.5 | 2.1 | CC(C)CNC(=N)NC(=N)Nc1ccc(C(F)(F)F)cc1 | 2 | 3.1 | inhibition at 2 µM (A549 [6]): 100%; inhibition (T-24 [7]): Active; Activity [14]: Active; inhibition (UMUC3 [8]): Active; inhibition (UMUC3 [9]): Active; inhibition (HCT-116 [10]): Active; Activity [15]: Active; IC50 (HUVEC): 8.5 µM; inhibition (T-24 [11]): Active; Activity [16]: Active; Activity [17]: Active; Activity [18]: Active; inhibition (A549 [12]): Active; Activity [19]: Active; Activity [20]: Active; inhibition (A2780 [13]): Active; Activity [21]: Active
